# Measured values: PMC2861555 (International journal of radiation biology, 2009)
# Where two headings read alike, the source gives them in different places. Marks after values point to notes of the source that are not given here.
# Columns and labels:
# [1] = format: in vivo, rat; details: for Bile/Urine (%): bile share of U excretion / Bile/Urine (%): urine share of U excretion / % Administered Dose Excreted: 24 h; for Reduction (%) of renal uranium vs control / reduction of bone actinide content vs control: 24 h post-metal; for % Administered Dose Excreted: bile + urine; for Renal Conc.: kidneys removed 24 h post-metal; for Kidney U Conc. / Liver U Conc. / Lung U Conc. / Spleen U Conc. / Bone (femur) U Conc.: tissue 24 h post-metal; for Bone (femur) U Conc.: bone + bone marrow; for reduction of bone actinide content vs control: femur
# [2] = primates, dose 63.3 µmol kg^−1 day^−1; ref Bergeron et al., 2006b; cited from earlier work
# rats = details: ref Bergeron et al., cited from earlier work
# [3] = format: in vivo, rat; details: for administered uranium excreted (bile + urine): 24 h collection
# Summary of the method: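 Bile duct-cannulated rats got uranium 1 mg U kg−1 s.c., then were housed singly in metabolic cages. A single s.c. 300 µmol kg−1 dose of test compound followed at 1, 2 or 4 h post-uranium. Bile and urine were collected for 24 h. Uranium was measured by ICP-MS, triplicate runs averaged. Data are mean ± SEM; one-tailed t-test assuming unequal variances, p<0.05.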
# [4] = Multiple dose chelator administration in non-bile duct-cannulated; format: in vivo, rat; details: for % Administered Dose Excreted / Total U Excretion: urine + feces
# Summary of the method: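 Intact rats got uranyl acetate 1 mg U kg−1 s.c. (left flank), then test compound or DTPA 300 µmol kg−1 s.c. (right flank) immediately and at 24-h intervals (4 doses). Rats were caged singly with chow and water ad libitum. Urine and feces were collected every 24 h. Kidneys and other tissues were taken 24 h after the last dose. Uranium was measured by ICP-MS in triplicate; data are mean ± SEM.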
# [5] = single dose 300 µmol kg^−1 s.c.
# [6] = single 300 µmol kg^−1 s.c. dose given 1 h post-uranium
# [7] = single 300 µmol kg^−1 s.c. dose given 2 h post-uranium
# [8] = single 300 µmol kg^−1 s.c. dose given 4 h post-uranium
# [9] = 24 h after last of 4 daily s.c. doses of 300 µmol kg^−1
# [10] = Day 1, 300 µmol kg^−1 s.c. daily x 4
# [11] = Day 2, 300 µmol kg^−1 s.c. daily x 4
# [12] = Day 3, 300 µmol kg^−1 s.c. daily x 4
# [13] = Day 4, 300 µmol kg^−1 s.c. daily x 4
smiles,measurement,setting,value
"COCCOCCOCCOc1ccc(C2=N[C@@](C)(C(=O)O)CS2)c(O)c1 [compound 9, (S)-4,5-dihydro-2-[2-hydroxy-4-(3,6,9-trioxadecyloxy)phenyl]-4-methyl-4-thiazolecarboxylic acid]",Bile/Urine (%): bile share of U excretion,[1]; single dose 150 µmol kg^−1 SC,69%
same,Bile/Urine (%): urine share of U excretion,[1]; single dose 150 µmol kg^−1 SC,31%
same,Reduction (%) of renal uranium vs control,[1]; single dose 150 µmol kg^−1 SC,55%
same,% Administered Dose Excreted,[1]; single dose 150 µmol kg^−1 SC,48.2%
same,Renal Conc.,[1]; single dose 150 µmol kg^−1 SC,37 ± 16 ^b µg g^−1
same,Kidney U Conc.,[1]; single dose 150 µmol kg^−1 SC,37 ± 16 ^b µg g^−1
same,Liver U Conc.,[1]; single dose 150 µmol kg^−1 SC,1.6 ± 0.9 ^c µg g^−1
same,Lung U Conc.,[1]; single dose 150 µmol kg^−1 SC,0.16 ± 0.13 µg/g
same,Spleen U Conc.,[1]; single dose 150 µmol kg^−1 SC,0.20 ± 0.05 µg/g
same,Bone (femur) U Conc.,[1]; single dose 150 µmol kg^−1 SC,2.1 ± 0.5 ^b µg g^−1
same,reduction of bone actinide content vs control,[1]; single dose 150 µmol kg^−1 s.c.,42%
same,Bile/Urine (%): urine share of U excretion,[1]; single dose 300 µmol kg^−1 PO,29%
same,Bile/Urine (%): bile share of U excretion,"[1]; single dose 300 µmol kg^−1 PO, listed as C00009",71%
same,Reduction (%) of renal uranium vs control,[1]; single dose 300 µmol kg^−1 PO,57%
same,% Administered Dose Excreted,[1]; single dose 300 µmol kg^−1 PO,43.5%
same,Renal Conc.,[1]; single dose 300 µmol kg^−1 PO,36 ± 8 ^b µg g^−1
same,Kidney U Conc.,[1]; single dose 300 µmol kg^−1 PO,36 ± 8 ^b µg g^−1
same,Liver U Conc.,[1]; single dose 300 µmol kg^−1 PO,0.6 ± 0.2 ^c µg g^−1
same,Lung U Conc.,[1]; single dose 300 µmol kg^−1 PO,0.10 ± 0.02 ^b µg g^−1
same,Spleen U Conc.,[1]; single dose 300 µmol kg^−1 PO,0.13 ± 0.02 ^b µg g^−1
same,Bone (femur) U Conc.,[1]; single dose 300 µmol kg^−1 PO,2.7 ± 1.2 µg/g
same,Bile/Urine (%): bile share of U excretion,[1]; single dose 300 µmol kg^−1 SC,84%
same,Bile/Urine (%): urine share of U excretion,[1]; single dose 300 µmol kg^−1 SC,16%
same,Reduction (%) of renal uranium vs control,[1]; single dose 300 µmol kg^−1 SC,66%
same,% Administered Dose Excreted,[1]; single dose 300 µmol kg^−1 SC,~52%
same,% Administered Dose Excreted,"[1]; single dose 300 µmol kg^−1 SC, listed as C00009",51.5%
same,Renal Conc.,[1]; single dose 300 µmol kg^−1 SC,29 ± 6 ^b µg g^−1
same,Kidney U Conc.,[1]; single dose 300 µmol kg^−1 SC,29 ± 6 ^b µg g^−1
same,Liver U Conc.,[1]; single dose 300 µmol kg^−1 SC,0.9 ± 0.2 ^c µg g^−1
same,Lung U Conc.,[1]; single dose 300 µmol kg^−1 SC,0.13 ± 0.02 µg/g
same,Spleen U Conc.,[1]; single dose 300 µmol kg^−1 SC,0.18 ± 0.04 µg/g
same,Bone (femur) U Conc.,[1]; single dose 300 µmol kg^−1 SC,1.9 ± 0.5 ^b µg g^−1
same,reduction of bone actinide content vs control,[1]; [5],48%
same,iron excretion,[2],450 µg Fe kg^−1
same,nephrotoxicity,"rats; rodent model, 2006b",virtually eliminated nephrotoxicity
same,reduction in renal uranium content vs control,[3]; [6],74%
same,administered uranium excreted (bile + urine),[3]; [6],34.6%
same,reduction in renal uranium content vs control,[3]; [7],68%
same,administered uranium excreted (bile + urine),[3]; [7],28.5%
same,reduction in renal uranium content vs control,[3]; [8],35%
same,administered uranium excreted (bile + urine),[3]; [8],28.6%
same,Reduction (%) of renal uranium vs control,[4]; [9],62%
same,Renal Conc.,[4]; [9],12 ± 2 ^c µg g^−1
same,Fecal U Excretion,[4]; [10],478 ± 181 µg/kg
same,Urine U Excretion,"[4]; Day 1, 300 µmol kg^−1 s.c. daily x 4, first dose immediately post-U",205 ± 27 µg/kg
same,% Administered Dose Excreted,[4]; [10],68.3%
same,Total U Excretion,[4]; [10],683 ± 161 ^d µg kg^−1
same,Fecal U Excretion,[4]; [11],116 ± 46 µg/kg
same,Urine U Excretion,[4]; [11],39 ± 5 µg/kg
same,% Administered Dose Excreted,[4]; [11],15.5%
same,Total U Excretion,[4]; [11],155 ± 48 ^d µg kg^−1
same,Fecal U Excretion,[4]; [12],33 ± 4 µg/kg
same,Urine U Excretion,[4]; [12],23 ± 4 µg/kg
same,% Administered Dose Excreted,[4]; [12],5.6%
same,Total U Excretion,[4]; [12],56 ± 7 µg/kg
same,Fecal U Excretion,[4]; [13],25 ± 2 µg/kg
same,Urine U Excretion,[4]; [13],11 ± 1 µg/kg
same,% Administered Dose Excreted,[4]; [13],3.6%
same,Total U Excretion,[4]; [13],36 ± 1 µg/kg
same,administered dose of uranium excreted at the end of four days (urine + feces),"[4]; cumulative over 4 days, 300 µmol kg^−1 s.c. daily x 4",93%
"COCCOCCOCCOc1cccc(C2=N[C@@](C)(C(=O)O)CS2)c1O [compound 10, (S)-4,5-dihydro-2-[2-hydroxy-3-(3,6,9-trioxadecyloxy)phenyl]-4-methyl-4-thiazolecarboxylic acid]",Bile/Urine (%): bile share of U excretion,[1]; single dose 150 µmol kg^−1 SC,55%
same,Bile/Urine (%): urine share of U excretion,[1]; single dose 150 µmol kg^−1 SC,45%
same,Reduction (%) of renal uranium vs control,[1]; single dose 150 µmol kg^−1 SC,61%
same,% Administered Dose Excreted,[1]; single dose 150 µmol kg^−1 SC,31.6%
same,Renal Conc.,[1]; single dose 150 µmol kg^−1 SC,33 ± 8 ^b µg g^−1
same,Kidney U Conc.,[1]; single dose 150 µmol kg^−1 SC,33 ± 8 ^b µg g^−1
same,Liver U Conc.,[1]; single dose 150 µmol kg^−1 SC,1.2 ± 0.6 ^c µg g^−1
same,Lung U Conc.,[1]; single dose 150 µmol kg^−1 SC,0.09 ± 0.02 ^b µg g^−1
same,Spleen U Conc.,[1]; single dose 150 µmol kg^−1 SC,0.21 ± 0.01 ^c µg g^−1
same,Bone (femur) U Conc.,[1]; single dose 150 µmol kg^−1 SC,3.4 ± 0.1 µg/g
same,Reduction (%) of renal uranium vs control,[1]; single dose 300 µmol kg^−1 PO,62%
same,% Administered Dose Excreted,[1]; single dose 300 µmol kg^−1 PO,25.7%
same,Renal Conc.,[1]; single dose 300 µmol kg^−1 PO,32 ± 20 ^b µg g^−1
same,Kidney U Conc.,[1]; single dose 300 µmol kg^−1 PO,32 ± 20 ^b µg g^−1
same,Liver U Conc.,[1]; single dose 300 µmol kg^−1 PO,0.7 ± 0.4 ^c µg g^−1
same,Lung U Conc.,[1]; single dose 300 µmol kg^−1 PO,0.13 ± 0.04 µg/g
same,Spleen U Conc.,[1]; single dose 300 µmol kg^−1 PO,0.16 ± 0.05 µg/g
same,Bone (femur) U Conc.,[1]; single dose 300 µmol kg^−1 PO,3.1 ± 1.1 µg/g
same,Bile/Urine (%): bile share of U excretion,[1]; single dose 300 µmol kg^−1 SC,79%
same,Bile/Urine (%): urine share of U excretion,[1]; single dose 300 µmol kg^−1 SC,21%
same,Reduction (%) of renal uranium vs control,[1]; single dose 300 µmol kg^−1 SC,85%
same,% Administered Dose Excreted,[1]; single dose 300 µmol kg^−1 SC,31.4%
same,Renal Conc.,[1]; single dose 300 µmol kg^−1 SC,13 ± 6 ^b µg g^−1
same,Kidney U Conc.,[1]; single dose 300 µmol kg^−1 SC,13 ± 6 ^b µg g^−1
same,Liver U Conc.,[1]; single dose 300 µmol kg^−1 SC,0.8 ± 0.2 ^c µg g^−1
same,Lung U Conc.,[1]; single dose 300 µmol kg^−1 SC,0.08 ± 0.02 ^b µg g^−1
same,Spleen U Conc.,[1]; single dose 300 µmol kg^−1 SC,0.18 ± 0.03 µg/g
same,Bone (femur) U Conc.,[1]; single dose 300 µmol kg^−1 SC,2.3 ± 0.6 ^b µg g^−1
same,reduction of bone actinide content vs control,[1]; [5],36%
same,nephrotoxicity,rats; 2008,did not present with any nephrotoxicity
